Active and inactive are the calls of the source. The calls are words filed in the database; no cut-off is given here.
What was measured:
R2 [1] = assay: Growth inhibition of Chinese hamster R2 cells deficient in reduced folate carrier and human folate receptor alpha incubated for 96 hrs by CellTiter-blue cell viability assay; assay type: cell-based, Cricetulus griseus; conditions: R2, 96 h
R2 [2] = assay: Growth inhibition of Chinese hamster R2 cells expressing human PCFT incubated for 96 hrs by CellTiter-blue cell viability assay; assay type: functional, cell-based, Cricetulus griseus; conditions: R2, 96 h
Outline: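 R2/hPCFT4 CHO cells maintained beforehand in folate-free RPMI 1640 with dialyzed FBS, 25 nM LCV and G418. Assay: ~2500–5000 cells/well in folate-free RPMI 1640 (pH 7.2) with 25 nM LCV, 10% dialyzed FBS, antibiotics and L-glutamine, over a range of drug concentrations.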

IGROV-1 [3] = assay: Growth inhibition of human IGROV1 cells endogenously expressing RFC/FRalpha/PCFT in presence of folic acid incubated for 96 hrs by CellTiter-blue cell viability assay; assay type: functional, cell-based; conditions: IGROV-1, 96 h
KB [4] = assay: Growth inhibition of human KB cells endogenously expressing RFC/FRalpha/PCFT incubated for 96 hrs by CellTiter-blue cell viability assay; assay type: functional, cell-based
KB [5] = assay: Growth inhibition of human KB cells endogenously expressing RFC/FRalpha/PCFT in presence of folic acid incubated for 96 hrs by CellTiter-blue cell viability assay; assay type: functional, cell-based
R2 [6] = assay: Growth inhibition of Chinese hamster R2 cells expressing empty vector control incubated for 96 hrs by CellTiter-blue cell viability assay; conditions: Cricetulus griseus, R2, 96 h
[7] = Growth inhibition of Chinese hamster RT16 cells expressing human folate receptor alpha incubated for 96 hrs in presence of folic acid by CellTiter-blue cell viability assay; assay type: functional, cell-based; conditions: Cricetulus griseus, RT16, 96 h
[8] = Growth inhibition of Chinese hamster RT16 cells expressing human folate receptor alpha incubated for 96 hrs by CellTiter-blue cell viability assay; assay type: functional, cell-based; conditions: Cricetulus griseus, RT16, 96 h
[9] = Growth inhibition of Chinese hamster PC43-10 cells expressing reduced folate carrier incubated for 96 hrs by CellTiter-blue cell viability assay; assay type: functional, cell-based; conditions: Cricetulus griseus, PC43-10, 96 h
IGROV-1 [10] = assay: Growth inhibition of human IGROV1 cells endogenously expressing RFC/FRalpha/PCFT incubated for 96 hrs by CellTiter-blue cell viability assay; assay type: functional, cell-based; conditions: IGROV-1, 96 h
IGROV-1 [11] = assay: Growth inhibition of human IGROV1 cells endogenously expressing RFC/FRalpha/PCFT in presence of 320 uM 5-amino-4-imidazolecarboxamide incubated for 96 hrs by CellTiter-blue cell viability assay; assay type: functional, cell-based
KB [12] = assay: Inhibition of colony formation of human KB cells endogenously expressing RFC/FRalpha/PCFT incubated for 14 days by methylene blue staining based clonogenicty assay; assay type: functional, cell-based; conditions: 336 h
[13] = molecular target: T1, Trifunctional purine biosynthetic protein adenosine-3 (Homo sapiens, UniProt P22102); assay: Inhibition of GARFTase in human IGROV1 cells assessed as reduction in [14C]glycine incorporation into [14C]formyl GAR incubated for 15 hrs in complete folate free RPMI medium in presence of 2 nM leucovorin; assay type: cell-based, IGROV-1
T1 sequence (P22102 whole entry): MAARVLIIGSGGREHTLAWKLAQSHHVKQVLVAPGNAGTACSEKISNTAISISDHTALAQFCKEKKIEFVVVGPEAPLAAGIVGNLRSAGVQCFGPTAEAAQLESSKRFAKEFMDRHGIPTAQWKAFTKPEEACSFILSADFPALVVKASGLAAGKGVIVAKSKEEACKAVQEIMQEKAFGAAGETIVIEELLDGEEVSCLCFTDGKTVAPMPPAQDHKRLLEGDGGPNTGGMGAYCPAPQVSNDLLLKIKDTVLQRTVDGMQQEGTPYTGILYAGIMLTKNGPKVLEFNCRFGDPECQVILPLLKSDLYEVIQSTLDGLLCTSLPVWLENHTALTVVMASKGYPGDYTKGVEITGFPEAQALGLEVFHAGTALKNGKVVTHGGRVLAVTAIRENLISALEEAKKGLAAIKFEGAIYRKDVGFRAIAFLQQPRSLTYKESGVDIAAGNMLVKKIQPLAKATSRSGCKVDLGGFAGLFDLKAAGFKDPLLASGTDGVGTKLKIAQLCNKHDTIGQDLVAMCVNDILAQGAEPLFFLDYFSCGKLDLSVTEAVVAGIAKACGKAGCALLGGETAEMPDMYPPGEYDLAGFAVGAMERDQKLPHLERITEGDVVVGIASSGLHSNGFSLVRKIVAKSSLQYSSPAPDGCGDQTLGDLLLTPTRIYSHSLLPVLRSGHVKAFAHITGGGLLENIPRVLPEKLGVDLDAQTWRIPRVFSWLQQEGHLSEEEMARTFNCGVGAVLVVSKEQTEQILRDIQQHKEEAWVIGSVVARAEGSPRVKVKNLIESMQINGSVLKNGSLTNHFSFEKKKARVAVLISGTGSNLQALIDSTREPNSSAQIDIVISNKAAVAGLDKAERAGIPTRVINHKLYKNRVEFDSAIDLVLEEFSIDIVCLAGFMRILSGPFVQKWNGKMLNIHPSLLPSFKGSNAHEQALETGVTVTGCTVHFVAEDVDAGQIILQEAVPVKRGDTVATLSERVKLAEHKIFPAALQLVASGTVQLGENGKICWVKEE

KB [14] = assay: Growth inhibition of human KB cells endogenously expressing RFC/FRalpha/PCFT in presence of 60 uM adenosine incubated for 96 hrs by CellTiter-blue cell viability assay; assay type: functional, cell-based
IGROV-1 [15] = assay: Growth inhibition of human IGROV1 cells endogenously expressing RFC/FRalpha/PCFT in presence of 60 uM adenosine incubated for 96 hrs by CellTiter-blue cell viability assay; assay type: functional, cell-based
[16] = molecular target: T2, Proton-coupled folate transporter (Homo sapiens, UniProt Q96NT5); assay: Inhibition of [3H]MTX transport at human PCFT expressed in Chinese hamster R2 cells at pH 5.5 by Dixon plot; assay type: cell-based
T2 sequence (Q96NT5 whole entry): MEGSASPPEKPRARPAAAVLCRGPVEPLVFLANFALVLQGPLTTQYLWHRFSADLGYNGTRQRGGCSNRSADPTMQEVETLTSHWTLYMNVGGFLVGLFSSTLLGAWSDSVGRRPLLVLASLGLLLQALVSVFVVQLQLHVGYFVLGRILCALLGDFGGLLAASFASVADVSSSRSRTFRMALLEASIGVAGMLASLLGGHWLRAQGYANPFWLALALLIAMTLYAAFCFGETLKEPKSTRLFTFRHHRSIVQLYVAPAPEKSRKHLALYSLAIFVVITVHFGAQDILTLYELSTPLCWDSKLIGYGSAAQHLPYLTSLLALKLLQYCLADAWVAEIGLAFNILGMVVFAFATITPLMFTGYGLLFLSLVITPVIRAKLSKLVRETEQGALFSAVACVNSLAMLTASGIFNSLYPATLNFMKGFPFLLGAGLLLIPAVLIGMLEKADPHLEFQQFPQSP
Outline: (§1)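 R2/hPCFT4 CHO cells grown in spinner flasks, resuspended in HBS at pH 6.8 or MES-buffered saline at pH 5.5. Uptake quenched with ice-cold DPBS and normalized to protein. Mean ± SE, n=4–8.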

[17] = molecular target: T3, Proton-coupled folate transporter (Homo sapiens) (UniProt Q96NT5); assay: Ratio of Ki for human PCFT at pH 6.8 to Ki for human PCFT at pH 5.5 by [3H]MTX transport assay
T3 sequence (whole entry): T2 sequence (Q96NT5 whole entry)

[18] = molecular target: Folate receptor alpha (Homo sapiens) (UniProt P15328); assay type: cell-based; conditions: CHO
Chain of Folate receptor alpha (Homo sapiens) (P15328 25-234 limits assumed): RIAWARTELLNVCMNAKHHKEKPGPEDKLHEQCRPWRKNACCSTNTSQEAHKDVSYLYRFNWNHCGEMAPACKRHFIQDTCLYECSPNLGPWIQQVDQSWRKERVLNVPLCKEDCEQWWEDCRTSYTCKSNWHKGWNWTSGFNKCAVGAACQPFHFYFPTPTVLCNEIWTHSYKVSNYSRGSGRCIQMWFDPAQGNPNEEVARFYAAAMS

KB [19] = assay: Growth inhibition of human KB cells endogenously expressing RFC/FRalpha/PCFT in presence of 10 uM thymidine incubated for 96 hrs by CellTiter-blue cell viability assay; assay type: functional, cell-based
KB [20] = assay: Growth inhibition of human KB cells endogenously expressing RFC/FRalpha/PCFT in presence of 320 uM 5-amino-4-imidazolecarboxamide incubated for 96 hrs by CellTiter-blue cell viability assay; assay type: functional, cell-based
[21] = molecular target: T2, Proton-coupled folate transporter; assay: Inhibition of [3H]MTX transport at human PCFT expressed in Chinese hamster R2 cells at pH 6.8 by Dixon plot; assay type: cell-based; outline: as §1
KB [22] = assay: Growth inhibition of human KB cells endogenously expressing RFC/FRalpha/PCFT in presence of 50 nM leucovorin incubated for 96 hrs by CellTiter-blue cell viability assay; assay type: functional, cell-based
Outline: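 KB cells in complete folate-free RPMI 1640 with 10% dialyzed FBS and LCV at 50 nM (versus the standard 2 nM), exposed to a range of antifolate concentrations for up to 96 h. Cell density read by CellTiter-blue fluorescence and normalized to drug-free cells. Representative data from experiments run in duplicate.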

IGROV-1 [23] = assay: Growth inhibition of human IGROV1 cells endogenously expressing RFC/FRalpha/PCFT in presence of 10 uM thymidine incubated for 96 hrs by CellTiter-blue cell viability assay; assay type: functional, cell-based

## Nc1nc2[nH]c(CCC#Cc3csc(C(=O)N[C@@H](CCC(=O)O)C(=O)O)c3)cc2c(=O)[nH]1
R2 [1]
  IC50: > 1 µM
R2 [2]
  IC50: > 1 µM
IGROV-1 [3]
  IC50: > 1 µM
KB [4]
  IC50: > 1 µM
KB [5]
  IC50: > 1 µM
R2 [6]
  IC50: > 1 µM
[7]
  IC50: > 1 µM
[8]
  IC50: 0.0135 µM
[9]
  IC50: > 1 µM
IGROV-1 [10]
  IC50: > 1 µM

## Nc1nc2[nH]c(CCCCc3cc(C(=O)N[C@@H](CCC(=O)O)C(=O)O)cs3)cc2c(=O)[nH]1
IGROV-1 [11]
  growth inhibition (GI): inactive
KB [12]
  IC50: 0.00016 µM
R2 [1]
  IC50: > 1 µM
R2 [2]
  IC50: 0.0638 µM
[13]
  IC50: 0.00203 µM
KB [14]
  growth inhibition (GI): inactive
IGROV-1 [3]
  IC50: > 1 µM
IGROV-1 [15]
  growth inhibition (GI): inactive
[16]
  Ki: 0.42 µM
KB [4]
  IC50: 0.00027 µM
KB [5]
  IC50: > 1 µM
[17]
  Ratio Ki: 70
R2 [6]
  IC50: > 1 µM
[18]
  relative binding affinity (RBA): > 1
[7]
  IC50: > 1 µM
KB [19]
  growth inhibition (GI): Active
[8]
  IC50: 0.0026 µM
KB [20]
  growth inhibition (GI): inactive
[21]
  Ki: 30.7 µM
[9]
  IC50: > 1 µM
KB [22]
  IC50: > 0.02 µM
IGROV-1 [10]
  IC50: 0.0014 µM
IGROV-1 [23]
  growth inhibition (GI): Active

## Nc1nc2[nH]c(CCC#Cc3cscc3C(=O)N[C@@H](CCC(=O)O)C(=O)O)cc2c(=O)[nH]1
R2 [1]
  IC50: > 1 µM
R2 [2]
  IC50: > 1 µM
KB [4]
  IC50: > 1 µM
KB [5]
  IC50: > 1 µM
R2 [6]
  IC50: > 1 µM
[7]
  IC50: > 1 µM
[8]
  IC50: > 1 µM
[9]
  IC50: > 1 µM

## Nc1nc2[nH]c(CCCCc3csc(C(=O)N[C@@H](CCC(=O)O)C(=O)O)c3)cc2c(=O)[nH]1
IGROV-1 [11]
  growth inhibition (GI): inactive
KB [12]
  IC50: 0.00039 µM
R2 [1]
  IC50: > 1 µM
R2 [2]
  IC50: 0.0415 µM
KB [14]
  growth inhibition (GI): inactive
IGROV-1 [3]
  IC50: > 1 µM
IGROV-1 [15]
  growth inhibition (GI): inactive
[16]
  Ki: 0.39 µM
KB [4]
  IC50: 0.00017 µM
KB [5]
  IC50: > 1 µM
R2 [6]
  IC50: > 1 µM
[18]
  relative binding affinity (RBA): > 1
[7]
  IC50: > 1 µM
KB [19]
  growth inhibition (GI): Active
[8]
  IC50: 0.00254 µM
KB [20]
  growth inhibition (GI): inactive
[21]
  Ki: 28.1 µM
[9]
  IC50: > 1 µM
KB [22]
  IC50: 0.0034 µM
IGROV-1 [10]
  IC50: 0.00048 µM
IGROV-1 [23]
  growth inhibition (GI): Active

## Nc1nc2[nH]c(CCCc3ccc(C(=O)N[C@@H](CCC(=O)O)C(=O)O)s3)cc2c(=O)[nH]1
IGROV-1 [3]
  IC50: > 1 µM
KB [5]
  IC50: > 1 µM
R2 [6]
  IC50: 0.288 µM
[7]
  IC50: > 1 µM
[9]
  IC50: 0.101 µM

## Nc1nc2[nH]c(CCCCc3sccc3C(=O)N[C@@H](CCC(=O)O)C(=O)O)cc2c(=O)[nH]1
R2 [1]
  IC50: > 1 µM
R2 [2]
  IC50: > 1 µM
KB [4]
  IC50: 0.171 µM
KB [5]
  IC50: > 1 µM
R2 [6]
  IC50: > 1 µM
[7]
  IC50: > 1 µM
[8]
  IC50: > 1 µM
[9]
  IC50: > 1 µM

## Nc1nc2[nH]c(CCC#Cc3ccsc3C(=O)N[C@@H](CCC(=O)O)C(=O)O)cc2c(=O)[nH]1
R2 [1]
  IC50: > 1 µM
R2 [2]
  IC50: > 1 µM
KB [4]
  IC50: > 1 µM
KB [5]
  IC50: > 1 µM
R2 [6]
  IC50: > 1 µM
[7]
  IC50: > 1 µM
[8]
  IC50: > 1 µM
[9]
  IC50: > 1 µM
